Source: ChEMBL document CHEMBL2385053, “Novel isoquinoline derivatives as antimicrobial agents” (2013)

How the values were obtained:
[1] = test system: Pectobacterium carotovorum; experiment: Bactericidal activity against Erwinia carotovora CECT 225 at 0.2 mg/disk after 24 hrs by paper disk-agar diffusion method; type: functional
Summary of the method: (§1)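 Each bacterial strain was taken from a 24-h culture on solid medium, reactivated in Nutrient Broth, and grown a further 24 h at 28 or 37 °C depending on the strain. 1 mL of suspension was mixed with 15 mL Plate Count Agar. Four 0.5 cm paper disks (0.2 mg/disk) were placed on the set agar. Controls were vehicle-only disks and tetracycline. Plates were incubated 24 h, dark, 28 or 37 °C. The inhibition zone was read in mm as the mean ± SE of three independent experiments.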

[2] = test system: Salmonella typhi; experiment: Bactericidal activity against Salmonella typhi CECT 409 at 0.2 mg/disk after 24 hrs by paper disk-agar diffusion method; type: functional, Salmonella enterica subsp. enterica serovar Typhi
Summary of the method: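 Paper disk-agar diffusion, run in triplicate. 24-h culture reactivated in nutrient broth and grown a further 24 h at 28 or 37 °C by species. 1 mL suspension mixed into 15 mL plate count agar. Four 0.5 cm disks placed per plate, incubated 24 h in the dark. Inhibition zone (mm) reported as mean ± SE of three independent experiments; vehicle disks as negative control.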

[3] = test system: Enterococcus faecalis; experiment: Bactericidal activity against Enterococcus faecalis CECT 481 at 0.2 mg/disk after 24 hrs by paper disk-agar diffusion method; type: functional; summary of the method: as §1
[4] = test system: Escherichia coli; experiment: Bactericidal activity against Escherichia coli CECT 100 at 0.2 mg/disk after 24 hrs by paper disk-agar diffusion method; type: functional; summary of the method: as §1
[5] = test system: Escherichia coli; experiment: Bactericidal activity against Escherichia coli CECT 100 at 0.2 mg/disk after 24 hrs by paper disk-agar diffusion method relative to control; type: functional
[6] = test system: Bacillus cereus; experiment: Bactericidal activity against Bacillus cereus CECT 148 at 0.2 mg/disk after 24 hrs by paper disk-agar diffusion method; type: functional; summary of the method: as §1
[7] = test system: Escherichia coli; experiment: Bactericidal activity against Escherichia coli CECT 405 at 0.2 mg/disk after 24 hrs by paper disk-agar diffusion method; type: functional; summary of the method: as §1
[8] = test system: Staphylococcus aureus; experiment: Bactericidal activity against Staphylococcus aureus CECT 86 at 0.2 mg/disk after 24 hrs by paper disk-agar diffusion method; type: functional; summary of the method: as §1
[9] = test system: Bacillus cereus; experiment: Bactericidal activity against Bacillus cereus CECT 148 at 0.2 mg/disk after 24 hrs by paper disk-agar diffusion method relative to control; type: functional
[10] = test system: Aspergillus parasiticus; experiment: Fungicidal activity against Aspergillus parasiticus CECT 2681 at 0.2 mg/disk after 72 hrs by paper disk-agar diffusion method; type: functional
Summary of the method: (§2)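 Fungi were grown on potato dextrose agar (PDA) for 7 days at 28 °C. Conidia were suspended to ~10⁶/mL in 0.05% Tween 80 in sterile water, and 1 mL was mixed into 15 mL PDA. Four 0.5 cm paper disks (0.2 mg/disk) were placed on the set agar. Controls were vehicle-only disks and benomyl at species-dependent doses. The inhibition zone was read in mm at 72 h as the mean ± SE of three independent experiments.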

[11] = test system: Geotrichum candidum; experiment: Fungicidal activity against Geotrichum candidum CCM 245 at 0.2 mg/disk after 72 hrs by paper disk-agar diffusion method; type: functional; summary of the method: as §2
[12] = test system: Fusarium culmorum; experiment: Fungicidal activity against Fusarium culmorum CCM 172 at 0.2 mg/disk after 72 hrs by paper disk-agar diffusion method; type: functional; summary of the method: as §2
[13] = test system: Trichoderma viride; experiment: Fungicidal activity against Trichoderma viride CECT 2423 at 0.2 mg/disk after 72 hrs by paper disk-agar diffusion method; type: functional; summary of the method: as §2
[14] = test system: Phytophthora citrophthora; experiment: Fungicidal activity against Phytophthora citrophthora CECT 2353 at 0.2 mg/disk after 72 hrs by paper disk-agar diffusion method; type: functional; summary of the method: as §2
[15] = test system: Pectobacterium carotovorum; experiment: Bactericidal activity against Erwinia carotovora CECT 225 at 0.2 mg/disk after 24 hrs by paper disk-agar diffusion method relative to control; type: functional
[16] = test system: Enterococcus faecalis; experiment: Bactericidal activity against Enterococcus faecalis CECT 481 at 0.2 mg/disk after 24 hrs by paper disk-agar diffusion method relative to control; type: functional
[17] = test system: Escherichia coli; experiment: Bactericidal activity against Escherichia coli CECT 405 at 0.2 mg/disk after 24 hrs by paper disk-agar diffusion method relative to control; type: functional
[18] = test system: Salmonella typhi; experiment: Bactericidal activity against Salmonella typhi CECT 409 at 0.2 mg/disk after 24 hrs by paper disk-agar diffusion method relative to control; type: functional, Salmonella enterica subsp. enterica serovar Typhi
[19] = test system: Staphylococcus aureus; experiment: Bactericidal activity against Staphylococcus aureus CECT 86 at 0.2 mg/disk after 24 hrs by paper disk-agar diffusion method relative to control; type: functional
[20] = test system: Trichoderma viride; experiment: Fungicidal activity against Trichoderma viride CECT 2423 at 1 ug/disk after 72 hrs by paper disk-agar diffusion method; type: functional; details: CECT 2423, 72 h, read-out: IZ
Summary of the method: (§3)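 Fungi grown on potato dextrose agar for 7 days at 28 °C. Conidia suspended to about 10⁶/mL in 0.05% Tween 80 in sterile water. 1 mL suspension added to 15 mL PDA; four impregnated 0.5 cm disks placed after setting. Inhibition zone measured at 72 h; mean ± SE of three independent experiments. Vehicle disks as negative control; benomyl dose set per fungal species.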

[21] = test system: Fusarium culmorum; experiment: Fungicidal activity against Fusarium culmorum CCM 172 at 10 ug/disk after 72 hrs by paper disk-agar diffusion method; type: functional; details: CCM 172, 72 h, read-out: IZ; summary of the method: as §3
[22] = test system: Aspergillus parasiticus; experiment: Fungicidal activity against Aspergillus parasiticus CECT 2681 at 1 ug/disk after 72 hrs by paper disk-agar diffusion method; type: functional; details: CECT 2681, 72 h, read-out: IZ; summary of the method: as §3
[23] = test system: Phytophthora citrophthora; experiment: Fungicidal activity against Phytophthora citrophthora CECT 2353 at 1.5 ug/disk after 72 hrs by paper disk-agar diffusion method; type: functional; details: CECT 2353, 72 h, read-out: IZ; summary of the method: as §3

Row | SMILES | inhibition zone (IZ) [1] | inhibition zone (IZ) [2] | inhibition zone (IZ) [3] | inhibition zone (IZ) [4] | Activity [5] | inhibition zone (IZ) [6] | inhibition zone (IZ) [7] | inhibition zone (IZ) [8] | inhibition zone (IZ) [10] | inhibition zone (IZ) [11] | inhibition zone (IZ) [12] | inhibition zone (IZ) [13] | inhibition zone (IZ) [14] | other results
1 | COc1cc2c(cc1OC)C(CCCCCO)N(C)CC2 (configuration not stated) | 8 mm | 12.33 mm | 10.33 mm | 16 mm | 62% | 0 mm | 11.33 mm | 10.67 mm | – | – | – | – | – | –
2 | COc1cc2c(cc1OC)C(CCCCCOC(=O)CCc1ccc(F)cc1)N(C)CC2 (configuration not stated) | 11.67 mm | 9.17 mm | 9.33 mm | 11.83 mm | 46% | 11.33 mm | 8.83 mm | 10.33 mm | 0 mm | 8.33 mm | 7.67 mm | 8.33 mm | 6 mm | Activity [9]: 49%
3 | COc1cc2c(cc1OC)C(CCCCCOC(=O)Nc1ccccc1)N(C)CC2 (configuration not stated) | 10.67 mm | 12 mm | 14.17 mm | 15.17 mm | 59% | 12.67 mm | 12.33 mm | 15 mm | 0 mm | 6.25 mm | 7 mm | 5.75 mm | 0 mm | –
4 | COc1cc2c(cc1OC)C(CCCCCOC(=O)Nc1ccc(F)cc1)N(C)CC2 (configuration not stated) | 22.33 mm | 14.67 mm | 20 mm | 12.33 mm | – | 14.33 mm | 12 mm | 14 mm | – | – | – | – | – | Activity [15]: 64%; Activity [16]: 64%
5 | COc1cc2c(cc1OC)C(CCCCCOC(=O)Nc1ccc(Cl)cc1)N(C)CC2 (configuration not stated) | 12.5 mm | 16.33 mm | 18 mm | 13.17 mm | – | 14.33 mm | 17.33 mm | 17.33 mm | 0 mm | 10.33 mm | 7.33 mm | 8.67 mm | 0 mm | Activity [17]: 68%; Activity [18]: 67%
6 | COc1ccc(NC(=O)OCCCCCC2c3cc(OC)c(OC)cc3CCN2C)cc1 (configuration not stated) | 9.67 mm | 11.33 mm | 14.67 mm | 11.67 mm | – | 10.33 mm | 13.33 mm | 13.67 mm | 0 mm | 6.67 mm | 0 mm | 6.17 mm | 0 mm | Activity [19]: 51%; Activity [17]: 52%
7 | CCCCNC(=O)n1c(NC(=O)OC)nc2ccccc21 [BENOMYL] | – | – | – | – | – | – | – | – | – | 0 mm | – | – | – | zone of inhibition at 1 µg/disc [20]: 22 mm; zone of inhibition at 10 µg/disc [21]: 18 mm; zone of inhibition at 1 µg/disc [22]: 18 mm; zone of inhibition at 1.5 µg/disc [23]: 24.5 mm
